Blank lines part the entries; values can stand above or below the molecule they belong to. Where a SMILES comes first, the peptide text is derived from it.
Tests used:
[1] = tested on: Mcl-1 2640 cells (Mcl-1 dependent); test: BH3 profiling, Mcl-1 2640; format: cell-based, murine; settings: 5 μM peptide
Summary of the method: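 Myc-driven murine leukemia line, Mcl-1 dependent, grown in RPMI 1640 with 10% FBS and […] 2-mercaptoethanol. Permeabilized cells at 2×10^4/well, triplicate wells, exposed to peptides including 5 μM. JC-1 read-out; depolarization expressed as percentage relative to FCCP (full) and DMSO (none). At least three biological replicates.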

[2] = tested on: Bcl-2 3256 cells (Bcl-2 dependent)
Bcl-2 (residues 1-217) [3] = target: T1, Bcl-2 (residues 1-217) (Homo sapiens, UniProt P10415); test: Fluorescence polarization competition binding assay, Bcl-2
Summary of the method: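 Human Bcl-2 (residues 1-217), expressed in E. coli. Buffer: 20 mM sodium phosphate, 50 mM NaCl, 1 mM EDTA, 0.001% Triton X, 5% DMSO, pH 7.8, 25 °C. Competition: test peptide serially diluted, 10 nM fluorescein Bim-BH3 added, 15 min at RT, then 50 nM Bcl-2 (final). Anisotropy read over 2-48 h, then curves fit. Direct: titrated protein, 10 nM probe, read 4-24 h.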

[4] = target: primary human platelets (Bcl-xL dependent) (Homo sapiens, UniProt Q07817); settings: primary human platelet samples
Mcl-1 (residues 172-327) = Mcl-1 (residues 172-327) (Homo sapiens, UniProt Q07820); test: Fluorescence polarization binding assay, Mcl-1; settings: for competition with fluorescently labeled Bim-BH3 for binding to Mcl-1 (in words): FP competition
Summary of the method: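 E. coli-expressed Mcl-1 (residues 172-327) in competition FP: 20 mM sodium phosphate, 50 mM NaCl, 1 mM EDTA, 0.001% Triton X, 5% DMSO, pH 7.8, 25 °C. Serially diluted unlabeled peptide plus 10 nM fluorescein tracer, 15 min, then protein. Tracer is 18-mer Bim-BH3 with 50 nM Mcl-1, or 23-mer Hrk-BH3 with 500 nM Mcl-1.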

Bcl-xL = test: Yeast-surface display, dual color fluorescence binding with competitors; set-up: species or system human; settings: 100-fold excess of each competitor, yeast-displayed peptide
Summary of the method: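 Yeast displaying BH3 peptides incubated with 10 nM Bcl-xL plus 1 μM each of Mcl-1, Bfl-1, Bcl-2 and Bcl-w, competitors premixed. Proteins are E. coli-expressed human constructs. Detection uses primary and labeled secondary antibodies: FITC marks peptide expression, APC marks receptor binding. Flow cytometry with 488 and/or 561 nm excitation.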

DHL10 cells = test: BH3 profiling, DHL10; format: cell-based; settings: Bax- and Bak-deleted cell line
Summary of the method: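 Test peptides (N-acetylated, C-amidated) titrated onto permeabilized Su-DHL10 cells (RPMI 1640, 10% FBS), 2×10^4 cells/well, triplicate wells per concentration. JC-1 fluorescence gives membrane-potential loss, normalized as 1 – [(Dsample–DFCCP)/(DDMSO–DFCCP)] against FCCP and DMSO. EC50 from global fit with linked baselines; at least three biological replicates, 2-3 days of culture apart.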

Bcl-w (residues 1-164) = target: T2, Bcl-w (residues 1-164) (Homo sapiens, UniProt Q92843); test: Fluorescence polarization competition binding assay, Bcl-w
T2 sequence (Q92843 1-164): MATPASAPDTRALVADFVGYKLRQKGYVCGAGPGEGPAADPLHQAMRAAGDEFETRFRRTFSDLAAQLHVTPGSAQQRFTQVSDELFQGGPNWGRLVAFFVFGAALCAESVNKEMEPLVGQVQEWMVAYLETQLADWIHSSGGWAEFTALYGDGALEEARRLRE
Summary of the method: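 E. coli-expressed Bcl-w (residues 1-164), 50 nM final, competed against 10 nM N-terminal fluorescein 18-mer Bim-BH3. Unlabeled peptide serially diluted and premixed with tracer 15 min before protein. Buffer: 20 mM sodium phosphate, 50 mM NaCl, 1 mM EDTA, 0.001% Triton X, 5% DMSO, pH 7.8, 25 °C.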

Bcl-xL (residues 1-209) [5] = target: T3, Bcl-xL (residues 1-209) (Homo sapiens, UniProt Q07817); test: Fluorescence polarization competition binding assay, Bcl-xL
[6] = target: MDA-MB-231 cells (Bcl-xL dependent) (Homo sapiens, UniProt Q07817)
[7] = target: OCI-Ly1 cells (Bcl-2 dependent) (Homo sapiens, UniProt P10415)
Bcl-xL (residues 1-209) [8] = target: T3, Bcl-xL (residues 1-209); test: fluorescence polarisation
Bcl-2 (residues 1-217) [9] = target: T1, Bcl-2 (residues 1-217); test: fluorescence polarisation
Bcl-xL (residues 1-209) [10] = target: Bcl-xL (residues 1-209) (human, UniProt Q07817-1 1-209); test: fluorescence polarisation
Bcl-2 (residues 1-217) [11] = target: Bcl-2 (residues 1-217) (human, UniProt P10415 1-217); test: fluorescence polarisation
[12] = FP competition with fluorescein 18-residue Bim-BH3

T3 sequence (Q07817 1-209): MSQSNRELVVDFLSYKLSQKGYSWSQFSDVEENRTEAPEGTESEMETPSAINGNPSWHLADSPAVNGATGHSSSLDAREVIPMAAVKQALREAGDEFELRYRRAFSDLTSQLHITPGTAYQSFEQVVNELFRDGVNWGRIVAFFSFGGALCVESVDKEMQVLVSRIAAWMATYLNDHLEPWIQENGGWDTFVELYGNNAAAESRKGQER
T1 sequence (P10415 1-217): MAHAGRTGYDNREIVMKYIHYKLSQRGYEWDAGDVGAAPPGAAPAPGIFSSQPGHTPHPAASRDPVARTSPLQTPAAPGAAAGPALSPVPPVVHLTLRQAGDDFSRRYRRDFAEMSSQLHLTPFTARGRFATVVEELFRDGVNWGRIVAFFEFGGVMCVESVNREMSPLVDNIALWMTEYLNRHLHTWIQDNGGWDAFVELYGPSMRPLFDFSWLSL
Sequence of Mcl-1 (residues 172-327) (Q07820 172-327): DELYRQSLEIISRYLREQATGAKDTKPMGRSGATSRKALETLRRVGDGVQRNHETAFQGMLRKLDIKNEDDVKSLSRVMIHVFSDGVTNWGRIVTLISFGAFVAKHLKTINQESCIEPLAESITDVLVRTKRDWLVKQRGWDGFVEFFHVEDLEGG
Sequence of OCI-Ly1 cells (Bcl-2 dependent) (P10415 whole entry, the tested form may be a part): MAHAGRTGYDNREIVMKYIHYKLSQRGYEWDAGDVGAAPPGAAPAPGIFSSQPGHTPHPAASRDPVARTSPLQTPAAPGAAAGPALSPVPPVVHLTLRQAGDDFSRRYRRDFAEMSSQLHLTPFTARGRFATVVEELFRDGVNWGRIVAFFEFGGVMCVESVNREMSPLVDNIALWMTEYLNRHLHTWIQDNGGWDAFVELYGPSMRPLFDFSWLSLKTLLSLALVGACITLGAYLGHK
Sequence of primary human platelets (Bcl-xL dependent) (Q07817 1-209): as the sequence (Q07817 1-209) above
Sequence of Bcl-xL (residues 1-209) (human, UniProt Q07817-1 1-209) (Q07817 1-209): as above
Sequence of MDA-MB-231 cells (Bcl-xL dependent) (Q07817 1-209): as above
Sequence of Bcl-2 (residues 1-217) (human, UniProt P10415 1-217) (P10415 1-217): as the sequence (P10415 1-217) above

weaker response than XXA1_Y4eK [7]: 3-4 fold
weaker binding to Bcl-2 than parent XXA1_Y4eK (Bcl-2 (residues 1-217) [3]): ~ 5 fold
reduction of affinity for Bcl-xL relative to XXA1_Y4eK (Bcl-xL (residues 1-209) [5]): ~ 18 fold
Molecule: CC[C@H](C)[C@H](NC(C)=O)C(=O)N[C@@H](Cc1c[nH]c2ccccc12)C(=O)N[C@@H](Cc1ccc(O)cc1)C(=O)N[C@@H](C)C(=O)N[C@@H](CCC(N)=O)C(=O)NCC(=O)N[C@@H](CC(C)C)C(=O)N[C@@H](CCCCN)C(=O)N[C@@H](CCCNC(=N)N)C(=O)N[C@@H](Cc1ccccc1)C(=O)NCC(=O)N[C@@H](CC(=O)O)C(=O)N[C@@H](CCC(=O)O)C(=O)N[C@@H](Cc1ccccc1)C(=O)N[C@@H](CC(N)=O)C(=O)N[C@@H](C)C(=O)N[C@@H](Cc1ccc(O)cc1)C(=O)N[C@@H](CCCCN)C(N)=O [Y4eK_18] (Ac-IWYAQGLKRFGDEFNAYK-NH2)

Ki (Bcl-xL (residues 1-209) [8]): < 0.1 nM
fold weaker binding than Bim-BH3 (Bcl-2 (residues 1-217) [9]): 5 fold
Molecule: Bim-BH3 with the point mutation I2dY (peptide)

Ki (Bcl-xL (residues 1-209) [8]): < 0.1 nM
Molecule: Bim-BH3 with the point mutation R3bK (peptide)

Ki (Bcl-xL (residues 1-209) [8]): 2 nM
Molecule: Puma-BH3, unlabeled 23-residue peptide

Ki (Bcl-xL (residues 1-209) [10]): ≤ 0.1 nM
Molecule: Ac-WAAQRYGRELRRMSDEFVDSFKK-NH2 [Bad-BH3, unlabeled 23-residue peptide]

More lines, now with the values behind:

Molecule: CC[C@H](C)[C@H](NC(=O)[C@H](CCC(=O)O)NC(=O)[C@H](CCCNC(=N)N)NC(=O)[C@H](C)NC(=O)[C@H](Cc1c[nH]c2ccccc12)NC(=O)[C@H](CCC(N)=O)NC(C)=O)C(=O)NCC(=O)N[C@@H](C)C(=O)N[C@@H](CCC(N)=O)C(=O)N[C@@H](CC(C)C)C(=O)N[C@@H](CCCNC(=N)N)C(=O)N[C@@H](CCCNC(=N)N)C(=O)N[C@@H](CCSC)C(=O)N[C@@H](C)C(=O)N[C@@H](CC(=O)O)C(=O)N[C@@H](CC(=O)O)C(=O)N[C@@H](CC(C)C)C(=O)N[C@@H](CC(N)=O)C(=O)N[C@@H](C)C(=O)N[C@@H](CCC(N)=O)C(=O)N[C@@H](Cc1ccc(O)cc1)C(=O)N[C@@H](CCC(=O)O)C(=O)N[C@@H](CCCNC(=N)N)C(N)=O [Puma, reference compound]
depolarization in the Mcl-1 dependent line (in words) [1]: strong response
EC50 [2]: 663 ± 223 nM

Molecule: CC[C@H](C)[C@H](NC(=O)[C@H](CCC(=O)O)NC(=O)[C@@H]1CCCN1C(=O)[C@H](CCCNC(=N)N)NC(C)=O)C(=O)N[C@@H](Cc1c[nH]c2ccccc12)C(=O)N[C@@H](Cc1ccc(O)cc1)C(=O)N[C@@H](C)C(=O)N[C@@H](CCC(N)=O)C(=O)NCC(=O)N[C@@H](CC(C)C)C(=O)N[C@@H](CCCCN)C(=O)N[C@@H](CCCNC(=N)N)C(=O)N[C@@H](Cc1ccccc1)C(=O)NCC(=O)N[C@@H](CC(=O)O)C(=O)N[C@@H](CCC(=O)O)C(=O)N[C@@H](Cc1ccccc1)C(=O)N[C@@H](CC(N)=O)C(=O)N[C@@H](C)C(=O)N[C@@H](Cc1ccc(O)cc1)C(=O)N[C@@H](Cc1ccc(O)cc1)C(=O)N[C@@H](C)C(=O)N[C@@H](CCCNC(=N)N)C(N)=O [XXA1] (Ac-RPEIWYAQGLKRFGDEFNAYYAR-NH2)
Kd (Bcl-2 (residues 1-217) [3]): ~17 nM
depolarization of platelets (in words) [4]: potent depolarization
competition with fluorescently labeled Bim-BH3 for binding to Mcl-1 (in words) (Mcl-1 (residues 172-327)): Neither XXA1 nor XXA1_G2gE could compete
depolarization in the Mcl-1 dependent line (in words) [1]: low amount of depolarization
EC50 [2]: 540 ± 183 nM
binding to Bcl-xL in the presence of competitor pro-survival proteins (Bcl-xL): robust binding
non-specific pore forming activities (DHL10 cells): None
weakening of binding to Bcl-w relative to Bim-BH3 (Bcl-w (residues 1-164); four mutations combined): ~ 150 fold
Ki (Bcl-xL (residues 1-209) [5]): ≤ 0.1 nM
affinity for Bcl-xL (in words) (Bcl-xL (residues 1-209) [5]; [12]): sub-nanomolar

Molecule: CC[C@H](C)[C@H](NC(=O)[C@H](CCC(=O)O)NC(=O)[C@@H]1CCCN1C(=O)[C@H](CCCNC(=N)N)NC(C)=O)C(=O)N[C@@H](Cc1c[nH]c2ccccc12)C(=O)N[C@@H](Cc1ccc(O)cc1)C(=O)N[C@@H](C)C(=O)N[C@@H](CCC(N)=O)C(=O)N[C@@H](CCC(=O)O)C(=O)N[C@@H](CC(C)C)C(=O)N[C@@H](CCCCN)C(=O)N[C@@H](CCCNC(=N)N)C(=O)N[C@@H](Cc1ccccc1)C(=O)NCC(=O)N[C@@H](CC(=O)O)C(=O)N[C@@H](CCC(=O)O)C(=O)N[C@@H](Cc1ccccc1)C(=O)N[C@@H](CC(N)=O)C(=O)N[C@@H](C)C(=O)N[C@@H](Cc1ccc(O)cc1)C(=O)N[C@@H](Cc1ccc(O)cc1)C(=O)N[C@@H](C)C(=O)N[C@@H](CCCNC(=N)N)C(N)=O [XXA1_G2gE] (Ac-RPEIWYAQELKRFGDEFNAYYAR-NH2)
binding to Bcl-2 (in words) (Bcl-2 (residues 1-217) [3]; [12]): bound tighter than XXA1
depolarization of platelets (in words) [4]: potent depolarization
Ki (Mcl-1 (residues 172-327)): ~31 nM
competition with fluorescently labeled Bim-BH3 for binding to Mcl-1 (in words) (Mcl-1 (residues 172-327)): Neither XXA1 nor XXA1_G2gE could compete
potency relative to Bad [6]: ~ 7 fold
depolarization in the Mcl-1 dependent line (in words) [1]: low amount of depolarization
EC50 [2]: 141 ± 50 nM
non-specific pore forming activities (DHL10 cells): None
binding to Bcl-w (in words) (Bcl-w (residues 1-164); [12]): bound tighter than XXA1
binding to Bcl-xL relative to XXA1 (in words) (Bcl-xL (residues 1-209) [5]; FP competition with 23-mer fluorescently labeled Bim-BH3): bound more tightly than XXA1

Molecule: CC[C@H](C)[C@H](NC(=O)[C@H](CCC(=O)O)NC(=O)[C@@H]1CCCN1C(=O)[C@H](CCCNC(=N)N)NC(C)=O)C(=O)N[C@@H](Cc1c[nH]c2ccccc12)C(=O)N[C@@H](Cc1ccc(O)cc1)C(=O)N[C@@H](C)C(=O)N[C@@H](CCC(N)=O)C(=O)NCC(=O)N[C@@H](CC(C)C)C(=O)N[C@@H](CCCCN)C(=O)N[C@@H](CCCNC(=N)N)C(=O)N[C@@H](Cc1ccccc1)C(=O)NCC(=O)N[C@@H](CC(=O)O)C(=O)N[C@@H](CCC(=O)O)C(=O)N[C@@H](Cc1ccccc1)C(=O)N[C@@H](CC(N)=O)C(=O)N[C@@H](C)C(=O)N[C@@H](Cc1ccc(O)cc1)C(=O)N[C@@H](CCCCN)C(N)=O [Y4eK_21] (Ac-RPEIWYAQGLKRFGDEFNAYK-NH2)
weaker response than XXA1_Y4eK [7]: 3-4 fold
Ki (Bcl-2 (residues 1-217) [3]): 430 nM
specificity for Bcl-xL over Bcl-2 (Bcl-2 (residues 1-217) [3]; ratio of FP binding constants): ~ 1000 fold
Ki (Bcl-xL (residues 1-209) [5]): 0.4 nM

Molecule: Bim-BH3 with the point mutation E2gG (peptide)
Ki (Bcl-xL (residues 1-209) [8]): < 0.1 nM
fold weaker binding than Bim-BH3 (Bcl-2 (residues 1-217) [9]): 7 fold

Molecule: Bim-BH3 with the point mutation I3dF (peptide)
Ki (Bcl-xL (residues 1-209) [8]): < 0.1 nM

Molecule: Hrk-BH3, unlabeled 23-residue peptide
Ki (Bcl-xL (residues 1-209) [8]): 10 nM

Molecule: Ac-IWYAQGLKRFGDEFNAYK-NH2 (designed binder) [Y4eK_18]
Ki (Bcl-xL (residues 1-209) [10]): ~2 nM
fold weaker binding than XXA1_Y4eK (Bcl-2 (residues 1-217) [11]): ~5 fold

— publication PMC4357494 (Journal of molecular biology, 2014)
